Results gathered from unrelated publications.
Protocols differ between the studies behind these lines.
Target: Serine/threonine-protein kinase ULK2 (ULK2, Homo sapiens, UniProt Q8IYT8)
One construct used (Q8IYT8 1-1036): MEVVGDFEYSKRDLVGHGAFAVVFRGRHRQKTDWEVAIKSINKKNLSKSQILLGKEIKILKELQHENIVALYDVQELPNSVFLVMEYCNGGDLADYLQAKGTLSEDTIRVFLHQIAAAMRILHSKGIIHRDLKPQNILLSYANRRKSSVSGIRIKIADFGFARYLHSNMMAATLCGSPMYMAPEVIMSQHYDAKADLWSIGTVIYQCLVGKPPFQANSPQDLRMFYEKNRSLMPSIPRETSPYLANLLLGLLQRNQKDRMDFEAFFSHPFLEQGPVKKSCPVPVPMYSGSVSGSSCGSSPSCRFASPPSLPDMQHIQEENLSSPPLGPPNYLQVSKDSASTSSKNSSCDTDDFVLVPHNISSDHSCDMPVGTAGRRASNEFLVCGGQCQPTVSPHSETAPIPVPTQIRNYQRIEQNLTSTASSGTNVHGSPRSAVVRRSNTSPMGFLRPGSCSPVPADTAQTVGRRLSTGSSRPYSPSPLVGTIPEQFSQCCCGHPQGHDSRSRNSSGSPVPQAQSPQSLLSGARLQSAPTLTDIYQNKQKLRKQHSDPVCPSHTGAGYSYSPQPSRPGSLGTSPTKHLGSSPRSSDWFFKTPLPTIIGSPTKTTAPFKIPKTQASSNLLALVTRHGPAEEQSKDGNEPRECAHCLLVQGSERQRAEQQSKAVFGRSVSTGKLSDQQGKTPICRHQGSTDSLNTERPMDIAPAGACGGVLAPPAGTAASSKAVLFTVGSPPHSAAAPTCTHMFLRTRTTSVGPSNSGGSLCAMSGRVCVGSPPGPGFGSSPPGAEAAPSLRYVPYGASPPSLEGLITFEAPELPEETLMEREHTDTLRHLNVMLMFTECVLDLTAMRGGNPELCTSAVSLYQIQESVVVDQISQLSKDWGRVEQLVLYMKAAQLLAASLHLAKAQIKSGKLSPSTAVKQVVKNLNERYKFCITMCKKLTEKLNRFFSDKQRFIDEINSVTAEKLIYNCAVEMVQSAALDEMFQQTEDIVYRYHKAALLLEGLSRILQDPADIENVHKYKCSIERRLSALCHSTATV

SMILES	effect on	method	concentration	remaining binding [%]
CC(C)(C)c1ccc(-c2nc(CBr)nn2-c2cccc(O)c2)cc1	cell-free assay	competition with immobilised ligand	10 µM	92
CCS(=O)(=O)c1cc2cc(C[C@](O)(CC(C)(C)c3ccc(F)cc3C(N)=O)C(F)(F)F)[nH]c2cn1	cell-free assay	competition with immobilised ligand	1 µM	100
O=C(NCCCN1CCOCC1)c1ccc(Nc2ncc(Cl)c(-c3ccc(Cl)s3)n2)cc1	binding	competition with immobilised ligand	1 µM	24
COc1cnc(Nc2cccc(S(N)(=O)=O)c2)nc1N1CCN(c2ccccc2)CC1	binding	competition with immobilised ligand	1 µM	96
C[C@@H]1CN(c2ccc3ncc(-c4ccc5[nH]nc(C6CC6)c5c4)n3n2)C[C@H](C)O1	binding	competition with immobilised ligand	0.5 µM	91
CSc1cccnc1N1CCN(Cc2nc3ccccc3[nH]2)CC1	cell-free assay	competition with immobilised ligand	1 µM	94
Cc1cnn2ncc(-c3ccnc(N(C)C)n3)c2c1	binding	–	1 µM	92
CCOC(=O)c1cc2cc(-c3cc(C(=O)NCc4ccc(C(=O)O)cc4)nn3C)ccc2[nH]1	cell-free assay	competition with immobilised ligand	0.1 µM	78
CN(c1nccc(-c2cnn3ncccc23)n1)C1CC1	binding	–	1 µM	100
CCCOc1ccc([C@H]2[C@H](C(=O)O)[C@@H](c3ccc4c(c3)OCO4)CN2CC(=O)Nc2c(CC)cccc2CC)cc1	cell-free assay	competition with immobilised ligand	1 µM	55
N[C@@H]1CCN(c2nccc(-c3cnn4ncccc34)n2)C1	binding	–	1 µM	100
CCN1CCN(Cc2ccc(C(=O)Nc3ccc(C)c(Oc4ccc5c(c4)CC(=O)N5)c3)cc2C(F)(F)F)CC1	binding	competition with immobilised ligand	1 µM	100
FC(F)(F)Oc1cccc(-c2cnc3ccc(-c4ccncc4)nn23)c1	binding	competition with immobilised ligand	5 µM	78
C[C@@H]1CCN(c2nccc(-c3cnn4ncccc34)n2)C1	binding	–	1 µM	69
CS(=O)(=O)c1cc(C2(NC(=O)c3cncc4c3cnn4-c3ccc(F)cc3)CC2)ccn1	cell-free assay	competition with immobilised ligand	1 µM	92
O=C(NCCCN1CCOCC1)c1ccc(Nc2nccc(-c3cc4ccccc4s3)n2)cc1	binding	competition with immobilised ligand	1 µM	62
N#Cc1ccccc1CSc1nnc2c(n1)[nH]c1ccccc12	binding	competition with immobilised ligand	10 µM	94
O=C(c1ccc(Nc2ncc(Cl)c(-c3cc4ccccc4s3)n2)cc1)N1CCC(N2CCCC2)CC1	binding	competition with immobilised ligand	1 µM	35
F[C@@H]1CCN(c2nccc(-c3cnn4ncccc34)n2)C1	binding	–	1 µM	100
O=C1CCc2cc(Nc3cc(OC4CCOCC4)c([N+](=O)[O-])cc3Cl)ccc2N1	cell-free assay	competition with immobilised ligand	1 µM	99
O=C(NCC1CCOCC1)c1n[nH]cc1NC(=O)c1c(F)cccc1F	binding	competition with immobilised ligand	1 µM	81
COc1ccc2c(c1)O[C@H](c1ccc(OC)c(OC)c1)C[C@@H]2NC(=O)C1(c2ccc3c(c2)OC(F)(F)O3)CC1	cell-free assay	competition with immobilised ligand	1 µM	100
c1cncc(-c2cccc(Nc3nccc(NC4CCCCC4)n3)c2)c1	binding	competition with immobilised ligand	10 µM	80
COc1cc(-c2cn(C3CCc4c(F)cccc4N(CC(F)(F)F)C3=O)nn2)ccc1-n1cnc(C)c1 (stereo not shown)	cell-free assay	competition with immobilised ligand	1 µM	100
COc1ccnn2ncc(-c3ccnc(N(C)C)n3)c12	binding	–	1 µM	100
